Data reported in ChEMBL document CHEMBL1142540, “Novel piperidinylpyrimidine derivatives as inhibitors of HIV-1 LTR activation” (Bioorg Med Chem, 2008).

How the values were obtained:
[1] = Inhibition of HIV1 LTR-driven CAT gene expression in PMA-stimulated human JURKAT cells; format: cell-based; conditions: Human immunodeficiency virus 1, Jurkat
Method in brief: (§1)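 Jurkat cells electroporated (140 V) with HIV-1 LTR-CAT plasmid p469 using DEAE-dextran and cultured 20 h. Cells then stimulated with PMA 10 ng/ml in presence of compound for 24 h at 37 °C, lysed by freeze-thaw.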

[2] = test system: Jurkat; assay: Cytotoxicity against human JURKAT cells; format: cell-based
Method in brief: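 Cell number of treated Jurkat cells counted by Coulter counter to assess inhibition of proliferation.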

[3] = test system: Jurkat; assay: Inhibition of HIV1 LTR-driven CAT gene expression in PMA-stimulated human JURKAT cells at 5 uM; format: cell-based; conditions: Human immunodeficiency virus 1; method in brief: as §1
[4] = test system: Peritoneal macrophage cell; assay: Inhibition of LPS-stimulated TNFalpha production in BALB/c mouse peritoneal macrophages by ELISA; format: functional, cell-based
Method in brief: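 Thioglycolate-elicited peritoneal macrophages from 5-week-old female BALB/c mice, adherent cells at 2×10^5/well in MEM with 10% FBS. LPS 10 ug/ml final, added together with compound (DMSO below 0.1%), 20 h. Supernatant TNF-α measured by sandwich ELISA against recombinant mouse TNF-α standard curve, absorbance at 450 nm.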

[5] = test system: Jurkat; assay: Inhibition of HIV1 LTR-driven CAT gene expression in Tat-stimulated human JURKAT cells at 1 uM; format: cell-based; conditions: Human immunodeficiency virus 1
Method in brief: (§2)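 Jurkat cells co-electroporated (140 V) with LTR-CAT p469 plus pSV-Tat using DEAE-dextran, cultured 20 h, then treated with compound alone (no PMA) for 24 h at 37 °C.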

[6] = Inhibition of HIV1 LTR-driven CAT gene expression in Tat-stimulated human JURKAT cells; format: cell-based; conditions: Human immunodeficiency virus 1, Jurkat; method in brief: as §2
[7] = test system: PBMC; assay: Inhibition of LPS-stimulated TNFalpha production in human PBMC; format: functional, cell-based
Method in brief: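 Human PBMC from healthy donors isolated by Ficoll-Paque, seeded at 1×10^5 cells/well in RPMI 1640 with 10% heat-inactivated FBS and L-glutamine. Stimulated with LPS 0.1 ug/ml final, compound added at the same time (DMSO below 0.1%), 20 h; supernatants collected for TNF-α.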

[8] = Inhibition of Tat-induced HIV1 LTR transactivation; parameters: species or system Human immunodeficiency virus 1
Method in brief: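 Jurkat cells electroporated at 140 V with HIV-1 LTR-CAT plasmid p469 (1 µg) plus pSV-Tat (0.5 µg) and DEAE-dextran, then cultured 20 h at 37 °C. Cells were exposed to compound without PMA for 24 h and lysed. Reported as % inhibition at 5 µM or IC50, single determination.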

[9] = Inhibition of HIV1 LTR-driven CAT gene expression in PMA-stimulated HEK293-27-2 cells assessed as […]; conditions: Human immunodeficiency virus 1
[10] = Inhibition of Tat-induced HIV1 LTR transactivation in human HeLa cells assessed as CAT expression after 2 days; format: cell-based; conditions: Human immunodeficiency virus 1, HeLa, 48 h

Compound	IC50 [1] [nM]	Activity [2]	inhibition [3] [%]	further results
COc1ccc(Cc2cc(C3CCN(C(=O)c4ccc5c(c4)OCO5)CC3)nc(Cl)n2)cc1	700	Non-toxic		
Nc1nc(Cc2ccc(Br)cc2)cc(C2CCN(C(=O)c3ccc4c(c3)OCO4)CC2)n1	700	Non-toxic		
CCCCCCCC(=O)N1CCC(c2cc(Cc3ccc(OC)cc3)nc(N)n2)CC1	> 5000	Non-toxic	19	
Nc1nc(Cc2ccc(O)cc2)cc(C2CCN(C(=O)c3ccc4c(c3)OCO4)CC2)n1	> 5000	Non-toxic	36	
COc1ccc(Cc2cc(C3CCN(C(=O)c4ccc([N+](=O)[O-])cc4)CC3)nc(N)n2)cc1	> 5000	Non-toxic	23	IC50 [4]: 700 nM
COc1cc(Cc2cc(C3CCN(C(=O)c4ccc5c(c4)OCO5)CC3)nc(N)n2)cc(OC)c1	300	Non-toxic		inhibition [5]: 56%; IC50 [6]: < 1000 nM; IC50 [7]: 3300 nM
CSc1ccc(Cc2cc(C3CCN(C(=O)c4ccc5c(c4)OCO5)CC3)nc(N)n2)cc1	200	Non-toxic		inhibition [5]: 57%; IC50 [6]: < 1000 nM
COc1ccc(Cc2cc(C3CCN(C(=O)c4ccc5ocnc5c4)CC3)nc(N)n2)cc1	> 5000	Non-toxic	-7	
COc1ccc(Cc2cc(C3CCN(C(=O)c4ccc5c(c4)CCO5)CC3)nc(N)n2)cc1	> 5000	Non-toxic	-8	
COc1ccc(Cc2cc(C3CCN(C(=O)c4ccc5c(c4)OCO5)CC3)no2)cc1	> 5000	Non-toxic	36	
COc1ccc(Cc2cc(C3CCN(Cc4ccc5c(c4)OCO5)CC3)nc(N)n2)cc1	> 5000	Non-toxic	-2	
COc1ccc(Cc2cc(C3CCN(C(=O)c4ccc5c(c4)OCO5)CC3)n[nH]2)cc1	> 5000	Non-toxic	35	
COc1ccc(-c2c(C)nc(N)nc2C2CCN(C(=O)c3ccc4c(c3)OCO4)CC2)cc1	> 5000	Non-toxic	31	
COc1ccc(Cc2cc(C3CCN(C(=O)c4ccccc4)CC3)nc(N)n2)cc1	> 5000	Non-toxic	19	
COc1ccc(Cc2cc(C3CCN(C(=O)c4ccc5c(c4)OCO5)CC3)nc(N)n2)cc1	600	Non-toxic	86	IC50 [4]: 600 nM; IC50 [6]: 4000 nM; IC50 [7]: 1900 nM
O=C1CN=C(c2ccc[nH]2)c2cc(Cl)ccc2N1				IC50 [8]: 100 nM
COc1ccc(Cc2cc(C3CCN(C(=O)c4ccc5ncoc5c4)CC3)nc(N)n2)cc1	> 5000	Non-toxic	-8	
COc1ccc(Cc2cc(C3CCN(C(=O)c4ccc5nsnc5c4)CC3)nc(N)n2)cc1	> 5000	Non-toxic	4	
COc1ccc(Cc2cc(C3CCN(C(=O)c4ccc(OC)c(OC)c4)CC3)nc(N)n2)cc1	> 5000	Non-toxic	14	IC50 [4]: 900 nM
COc1ccc(Cc2cc(C3CCN(C(=O)c4ccc5occc5c4)CC3)nc(N)n2)cc1	> 5000	Non-toxic	4	
COc1ccc(Cc2cc(C3CCN(C(=O)c4ccc5c(c4)OCCO5)CC3)nc(N)n2)cc1	> 5000	Non-toxic	7	
Nc1nc(Cc2ccccc2)cc(C2CCN(C(=O)c3ccc4c(c3)OCO4)CC2)n1	800	Non-toxic		IC50 [7]: 3200 nM
CC(=O)CCCCn1c(=O)c2c(ncn2C)n(C)c1=O [PENTOXIFYLLINE]				IC50 [9]: 500000 nM
Nc1nc(-c2ccc(Cl)cc2)cc(C2CCN(C(=O)c3ccc4c(c3)OCO4)CC2)n1	> 5000	Non-toxic	42	
COc1ccc(Cc2cc(C3CCN(C(=O)c4ccc(OC)cc4)CC3)nc(N)n2)cc1	> 5000	Non-toxic	-5	IC50 [4]: 500 nM
COc1ccc(Cc2cc(C3CCN(C(=O)c4ccc5ccoc5c4)CC3)nc(N)n2)cc1	> 5000	Non-toxic	2	

Compound	IC50 [1] [nM]	Activity [2]	inhibition [3] [%]	further results
Nc1nc(C2CCN(C(=O)c3ccc4c(c3)OCO4)CC2)c2ccccc2n1	2600	Non-toxic		
Cc1cc(C2CCN(C(=O)c3ccc4c(c3)OCO4)CC2)nc(N)n1	> 5000	Non-toxic	10	
COc1ccc(Cc2cc(C3CCN(C(=O)Cc4ccc(OC)c(OC)c4)CC3)nc(N)n2)cc1	> 5000	Non-toxic	7	
C[S+]([O-])c1ccc(Cc2cc(C3CCN(C(=O)c4ccc5c(c4)OCO5)CC3)nc(N)n2)cc1 (configuration not stated)	> 5000	Non-toxic	27	
COc1ccc(Cc2cc(C3CCN(C(=O)c4ccc5c(c4)OCO5)CC3)nc(=O)[nH]2)cc1	> 5000	Non-toxic		
COc1cccc(Cc2cc(C3CCN(C(=O)c4ccc5c(c4)OCO5)CC3)nc(N)n2)c1	300	Non-toxic		IC50 [7]: 2700 nM
CS(=O)(=O)c1ccc(Cc2cc(C3CCN(C(=O)c4ccc5c(c4)OCO5)CC3)nc(N)n2)cc1	> 5000	Non-toxic	37	
COc1ccc(Cc2cc(C3CCN(C(=O)c4cccc5c4OCO5)CC3)nc(N)n2)cc1	> 5000	Non-toxic	13	
COc1ccc(OC)c(Cc2cc(C3CCN(C(=O)c4ccc5c(c4)OCO5)CC3)nc(N)n2)c1	200	Non-toxic		inhibition [5]: 58%; IC50 [6]: < 1000 nM; IC50 [7]: 7700 nM
Nc1nc(Cc2ccc(Cl)cc2)cc(C2CCN(C(=O)c3ccc4c(c3)OCO4)CC2)n1	1300	Non-toxic		IC50 [6]: 7100 nM; IC50 [7]: 13000 nM
Nc1nc(Cc2ccc3c(c2)OCO3)cc(C2CCN(C(=O)c3ccc4c(c3)OCO4)CC2)n1	700	Non-toxic		IC50 [7]: 3300 nM
Cn1cc(C(=O)O)c(=O)c2cc(F)c(N3CC=C(c4ccccc4)CC3)c(C(F)(F)F)c21 [FLUOROQUINOLINE K37]				IC50 [10]: < 160 nM
COc1ccc(Cc2cc(C3CCN(C(=O)c4ccc5c(c4)OCO5)CC3)ncn2)cc1	500	Non-toxic		
COc1ccc(Cc2cc(C3CCN(C(=O)c4ccc5c(c4)OCO5)CC3)on2)cc1	> 5000	Non-toxic	35	
Nc1nc(Cc2ccc(OCc3ccccc3)cc2)cc(C2CCN(C(=O)c3ccc4c(c3)OCO4)CC2)n1	1200	Non-toxic		IC50 [6]: 2100 nM
COc1ccc(Cc2cc(C3CCN(C(=O)Cc4ccc5c(c4)OCO5)CC3)nc(N)n2)cc1	> 5000	Non-toxic	16	
COc1ccc(Cc2cc(C3CCN(C(=O)c4ccc5c(c4)OCO5)CC3)nc(N)n2)cc1OC	600	Non-toxic		IC50 [7]: 3200 nM
COc1ccc(-c2cc(C3CCN(C(=O)c4ccc5c(c4)OCO5)CC3)nc(N)n2)cc1	1900	Non-toxic		
Nc1nc(CCc2ccccc2)cc(C2CCN(C(=O)c3ccc4c(c3)OCO4)CC2)n1	2100	Non-toxic		
COc1ccc(Cc2cc(C3CCN(C(=O)c4ccc5[nH]ccc5c4)CC3)nc(N)n2)cc1	> 5000	Non-toxic	1	
COc1ccc(Cc2cc(C3CCN(C(=O)c4ccc(Cl)c(Cl)c4)CC3)nc(N)n2)cc1	> 5000	Non-toxic	17	IC50 [4]: 700 nM
COc1ccc(Cc2cc(C3CCN(C(C)=O)CC3)nc(N)n2)cc1	> 5000	Non-toxic	0	
C[S+]([O-])c1ccc(-c2nc(-c3ccc(F)cc3)c(-c3ccncc3)[nH]2)cc1 (configuration not stated) [SB-203580]				IC50 [10]: 100 nM
Nc1nc(-c2ccccc2)cc(C2CCN(C(=O)c3ccc4c(c3)OCO4)CC2)n1	> 5000	Non-toxic	47	
COc1ccc(Cc2cc(C3CCN(C(=O)c4ccc(Cl)cc4)CC3)nc(N)n2)cc1	> 5000	Non-toxic	21	IC50 [4]: 600 nM
